According to ChEMBL document CHEMBL1123783, “Synthesis and anticonvulsant activity of analogues of 4-amino-N-(1-phenylethyl)benzamide” (J Med Chem, 1987):
Where “and” joins values, the source holds several entries; their conditions need not be identical. Equal entries are not always repeated.

What was measured:
Mus musculus [1] = assay: Compound was evaluated for anticonvulsant activity against subcutaneous pentylenetetrazole-induced convulsions after 4 hr; E indicates no activity at 30 mg/kg.; format: functional, organism-based; parameters: dose 30 mg/kg
Method in brief: (§1)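 Male Carworth Farms number-one mice were dosed ip in 30% PEG 400, at 30, 100 or 300 mg/kg (sometimes 600 mg/kg). Pentylenetetrazole, 85 mg/kg as a 0.5% solution, was injected subcutaneously in the posterior midline. Protection meant no episode of clonic spasms lasting at least 5 s during a 30-min observation period.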

Mus musculus [2] = assay: Compound was evaluated for anticonvulsant activity against maximal electric shock (MES) induced convulsions after 4 hr; E indicates no activity at 30 mg/kg.; format: functional, organism-based; parameters: dose 30 mg/kg
Mus musculus [3] = assay: Compound was evaluated for toxicity by rotarod assay method after 4 hr; E indicates no activity at 30 mg/kg.; format: organism-based; parameters: dose 30 mg/kg; settings: in vivo
Method in brief: (§2)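 Male Carworth Farms number-one mice received test compound intraperitoneally in 30% polyethylene glycol 400 at 30, 100 and 300 mg/kg, with 600 mg/kg in some cases. Neurological deficit was read at 30 min or 4 h after dosing on a 1-in.-diameter knurled plastic rod turning at 6 rpm. Toxicity was scored as failure to stay on the rod for 1 min.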

Mus musculus [4] = assay: Compound was evaluated for anticonvulsant activity against subcutaneous pentylenetetrazole-induced convulsions after 30 minutes; E indicates no activity at 30 mg/kg.; format: functional, organism-based; parameters: dose 30 mg/kg; method in brief: as §1
Mus musculus [5] = assay: Compound was evaluated for anticonvulsant activity against maximal electric shock (MES) induced convulsions after 30 minutes at a dose of 300 mg/kg; format: functional
Mus musculus [6] = assay: Compound was evaluated for toxicity by rotarod assay method after 30 minutes at a dose of 600 mg/kg; format: organism-based; parameters: dose 600 mg/kg; settings: in vivo, 0.5 h; method in brief: as §2
Mus musculus [7] = assay: Compound was evaluated for anticonvulsant activity against subcutaneous pentylenetetrazole-induced convulsions after 30 minutes; C indicates no activity at 300 mg/kg.; format: functional, organism-based; parameters: dose 300 mg/kg; method in brief: as §1
Mus musculus [8] = assay: Compound was evaluated for anticonvulsant activity against maximal electric shock (MES) induced convulsions after 30 minutes; C indicates no activity at 300 mg/kg.; format: functional, organism-based; parameters: dose 300 mg/kg
Mus musculus [9] = species: Mus musculus; assay: Compound was evaluated for anticonvulsant activity against maximal electroshock seizures; format: functional
Method in brief: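 Male Carworth Farms number-one mice received the compound ip in 30% polyethylene glycol 400 before maximal electroshock testing, at several dose levels. The median effective dose (ED50) was obtained by the graphical method.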

Mus musculus [10] = assay: Compound was evaluated for anticonvulsant activity against subcutaneous pentylenetetrazole-induced convulsions after 4 hr; C indicates no activity at 300 mg/kg.; format: functional, organism-based; parameters: dose 300 mg/kg; method in brief: as §1
Mus musculus [11] = assay: Compound was evaluated for toxicity by rotarod assay method after 4 hr; C indicates no activity at 300 mg/kg.; format: organism-based; parameters: dose 300 mg/kg; settings: in vivo; method in brief: as §2
Mus musculus [12] = assay: Compound was evaluated for toxicity by rotarod assay method after 30 minutes; C indicates no activity at 300 mg/kg.; format: organism-based; parameters: dose 300 mg/kg; settings: in vivo, 0.5 h; method in brief: as §2
Mus musculus [13] = assay: Compound was evaluated for anticonvulsant activity against maximal electric shock (MES) induced convulsions after 4 hr at a dose of 300 mg/kg; format: functional
Mus musculus [14] = species: Mus musculus; assay: Hypnotic dose was evaluated in mice; format: functional
[15] = Protective index is the ratio of TD50 to ED50; format: ADME
Method in brief: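 Protective index was calculated as rotorod TD50 divided by anti-MES ED50. Both were graphical median doses from ip dosing in 30% PEG 400 in male Carworth Farms mice.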

[16] = Lethal dose was evaluated in mice; format: toxicity, organism-based; settings: mouse, in vivo
Mus musculus [17] = assay: Compound was evaluated for anticonvulsant activity against maximal electric shock (MES) induced convulsions after 4 hr; C is inactive at 300 mg/kg.; format: functional, organism-based; parameters: dose 300 mg/kg
Mus musculus [18] = assay: Compound was evaluated for anticonvulsant activity against subcutaneous pentylenetetrazole-induced convulsions after 30 minutes;C is inactive at 300 mg/kg.; format: functional, organism-based; parameters: dose 300 mg/kg; method in brief: as §1
Mus musculus [19] = assay: Compound was evaluated for anticonvulsant activity against subcutaneous pentylenetetrazole-induced convulsions after 4 hr; C is inactive at 300 mg/kg.; format: functional, organism-based; parameters: dose 300 mg/kg; method in brief: as §1
Mus musculus [20] = assay: Compound was evaluated for anticonvulsant activity against maximal electric shock (MES) induced convulsions after 30 minutes;C is inactive at 300 mg/kg.; format: functional, organism-based; parameters: dose 300 mg/kg
Mus musculus [21] = assay: Compound was evaluated for toxicity by rotarod assay method after 4 hr; C is inactive at 300 mg/kg.; format: organism-based; parameters: dose 300 mg/kg; settings: in vivo; method in brief: as §2
Mus musculus [22] = assay: Compound was evaluated for toxicity by rotarod assay method after 30 minutes;C is inactive at 300 mg/kg.; format: organism-based; parameters: dose 300 mg/kg; settings: in vivo, 0.5 h; method in brief: as §2

For `CC(NCc1ccccc1N)c1ccccc1` (configuration not stated), the Activity (Mus musculus [1]) was “No activity at 30 mg/kg”, the Activity (Mus musculus [2]) was “No activity at 30 mg/kg” and the Toxicity (Mus musculus [3]) was “No activity at 30 mg/kg”. For the same compound, the Activity (Mus musculus [4]) was “No activity at 30 mg/kg”, the Activity (Mus musculus [5]) was 2 and the Toxicity (Mus musculus [6]) was 1.
With `CN(C)c1ccc(C(=O)NCc2ccccc2)cc1` the Activity (Mus musculus [7]) was “No activity at 300 mg/kg”, the Activity (Mus musculus [8]) was “No activity at 300 mg/kg” and the ED50 (Mus musculus [9]) was 233 mg/kg. For the same compound, the Activity (Mus musculus [10]) was “No activity at 300 mg/kg”, the Toxicity (Mus musculus [11]) was “No activity at 300 mg/kg” and the Toxicity (Mus musculus [12]) was “No activity at 300 mg/kg”. It also gave an Activity (Mus musculus [13]) of 2.
In the case of `CC(NC(=O)c1ccc(N)cc1)c1ccccc1` (configuration not stated), the HD50 (Mus musculus [14]) is reported as 461.76 mg/kg, the Protective index [15] is reported as 9.5 and 4.1 and the LD50 [16] is reported as 718 mg/kg.
With `CC(NC(=O)c1ccccc1)c1ccccc1` (configuration not stated) the Activity (Mus musculus [17]) was “No activity at 300 mg/kg”, the Activity (Mus musculus [18]) was “No activity at 300 mg/kg” and the Activity (Mus musculus [19]) was “No activity at 300 mg/kg”. The Activity (Mus musculus [20]) was “No activity at 300 mg/kg”, the Toxicity (Mus musculus [21]) was “No activity at 300 mg/kg” and the Toxicity (Mus musculus [22]) was “No activity at 300 mg/kg”.
